Measured values reported in ChEMBL document CHEMBL4014338, “Discovery of Small Molecules as Multi-Toll-like Receptor Agonists with Proinflammatory and Anticancer Activities” (J Med Chem, 2017).

Experiments:
HeLa [1] = assay: Antiproliferative activity against human HeLa cells after 48 hrs by WST1 assay; format: functional, cell-based
In short: (§1)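 Cells seeded at 5 × 10^3/well and left 24 h, then given a concentration series for 24, 48 or 72 h. WST-1 reagent added and incubated at 37 °C for 30 min–2 h until color change; absorbance 450 nm. Growth inhibition = (1 − [sample − background]/[control − background]) × 100. IC50 mean ± SD, three cell preparations.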

HeLa [2] = assay: Cell cycle arrest in human HeLa cells assessed as accumulation at S phase at 40 uM after 24 hrs by propidium iodide staining based flow cytometry (reference value: 31%); format: functional
Toll-like receptor 9 = molecular target: T1, Toll-like receptor 9 (Homo sapiens, UniProt Q9NR96); assay: Agonist activity at human TLR9 expressed in HEK293 cells assessed as induction of NF-kB activation-mediated SEAP production after 24 hrs by HTS assay; format: cell-based
T1 sequence (Q9NR96 whole entry): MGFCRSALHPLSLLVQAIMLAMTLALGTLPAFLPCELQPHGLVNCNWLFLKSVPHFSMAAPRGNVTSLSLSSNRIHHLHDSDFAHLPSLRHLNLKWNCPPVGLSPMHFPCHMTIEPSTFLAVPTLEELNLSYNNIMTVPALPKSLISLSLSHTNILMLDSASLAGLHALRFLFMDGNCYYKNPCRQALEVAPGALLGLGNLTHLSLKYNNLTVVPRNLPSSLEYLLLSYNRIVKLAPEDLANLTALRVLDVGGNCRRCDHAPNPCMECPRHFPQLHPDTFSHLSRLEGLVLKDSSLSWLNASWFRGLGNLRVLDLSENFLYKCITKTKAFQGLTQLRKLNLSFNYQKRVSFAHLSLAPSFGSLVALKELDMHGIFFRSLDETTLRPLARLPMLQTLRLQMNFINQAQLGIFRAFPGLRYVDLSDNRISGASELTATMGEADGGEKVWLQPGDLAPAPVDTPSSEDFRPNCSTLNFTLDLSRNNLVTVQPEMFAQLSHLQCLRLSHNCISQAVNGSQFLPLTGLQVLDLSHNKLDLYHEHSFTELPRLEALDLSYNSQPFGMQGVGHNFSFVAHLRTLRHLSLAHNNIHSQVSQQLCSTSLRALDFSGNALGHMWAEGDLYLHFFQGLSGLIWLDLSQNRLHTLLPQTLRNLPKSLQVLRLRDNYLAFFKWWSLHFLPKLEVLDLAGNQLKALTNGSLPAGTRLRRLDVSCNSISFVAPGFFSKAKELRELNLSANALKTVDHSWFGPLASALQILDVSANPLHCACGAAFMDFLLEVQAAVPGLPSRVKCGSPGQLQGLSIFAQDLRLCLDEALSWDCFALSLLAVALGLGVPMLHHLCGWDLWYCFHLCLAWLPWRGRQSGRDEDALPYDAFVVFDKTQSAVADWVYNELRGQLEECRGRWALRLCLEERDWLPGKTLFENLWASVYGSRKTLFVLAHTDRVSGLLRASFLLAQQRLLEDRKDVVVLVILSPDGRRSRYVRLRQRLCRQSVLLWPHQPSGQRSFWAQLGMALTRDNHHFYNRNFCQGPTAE
In short: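 HEK293 cells stably expressing human TLR8 or TLR9 plus an NF-κB-inducible SEAP reporter, seeded at 5 × 10^4 cells/well for 24 h, then treated for 24 h. Supernatant incubated with QUANTI-Blue at 37 °C for 1 h and OD read at 620 nm. Positive controls were R848 (TLR8) and ODN2006 (TLR9). EC50 reported as mean ± SD.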

Toll-like receptor 2 = Toll-like receptor 2 (Homo sapiens, UniProt O60603); assay: Agonist activity at human TLR2 expressed in HEK293 cells assessed as induction of NF-kB activation-mediated SEAP production after 24 hrs by HTS assay; format: cell-based
In short: (§2)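 Stable HEK293 lines expressing a single hTLR plus a SEAP reporter, grown in DMEM/10% FBS with selective antibiotics. Seeded at 5 × 10^4 cells/well for 24 h at 37 °C, then treated 24 h. Supernatant mixed with QUANTI-Blue, 1 h at 37 °C, OD 620 nm. Cognate agonists: Pam3CSK4 (TLR2), poly I:C (TLR3), LPS (TLR4), FLA-BS (TLR5), R848 (TLR7). EC50 as mean ± SD.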

HeLa [3] = assay: Cell cycle arrest in human HeLa cells assessed as accumulation at G2/M phase at 10 uM after 24 hrs by propidium iodide staining based flow cytometry (reference value: 17%); format: functional
HeLa [4] = assay: Cell cycle arrest in human HeLa cells assessed as accumulation at G0/G1 phase at 10 uM after 24 hrs by propidium iodide staining based flow cytometry (reference value: 52%); format: functional
HMEC [5] = assay: Antiproliferative activity against HMEC after 48 hrs by WST1 assay; format: cell-based; details: Homo sapiens; in short: as §1
HeLa [6] = assay: Cell cycle arrest in human HeLa cells assessed as accumulation at G0/G1 phase at 40 uM after 24 hrs by propidium iodide staining based flow cytometry (reference value: 52%); format: functional
[7] = molecular target: Toll-like receptor 3 (Homo sapiens) (UniProt O15455); assay: Agonist activity at human TLR3 expressed in HEK293 cells assessed as induction of NF-kB activation-mediated SEAP production at 25 uM after 24 hrs by HTS assay relative to control; format: cell-based
In short: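 hTLR3 HEK293 SEAP reporter cells seeded at 5 × 10^4 cells/well for 24 h, exposed to 25 μM for 24 h. Supernatant SEAP detected with QUANTI-Blue (1 h, 37 °C, OD 620 nm). Activation normalized to untreated cells and expressed as fold change.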

HMEC [8] = assay: Antiproliferative activity against HMEC after 72 hrs by WST1 assay; format: cell-based; details: Homo sapiens; in short: as §1
Toll-like receptor 4 = Toll-like receptor 4 (Homo sapiens, UniProt O00206); assay: Agonist activity at human TLR4 expressed in HEK293 cells assessed as induction of NF-kB activation-mediated SEAP production after 24 hrs by HTS assay; format: cell-based; in short: as §2
[9] = molecular target: T2, Toll-like receptor 3/8/9 (Homo sapiens) (UniProt O15455+Q9NR96+Q9NR97); assay: Agonist activity at TLR3/TLR8/TLR9 in human THP1 cells assessed as increase in IL-8 mRNA level after 12 hrs by qRT-PCR method; format: cell-based
In short: (§3)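 THP-1 cells (1.5 × 10^6/well) differentiated with PMA (20 nM) for 2 days, then 24 h in fresh RPMI 1640; nonadherent cells removed. Treated with indicated compound concentrations for 12 h, washed with PBS, and mRNA measured by qRT-PCR. Expressed as fold change versus untreated control, poly I:C (5 μg/mL) as reference. Mean ± SD of three independent experiments.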

[10] = molecular target: T2, Toll-like receptor 3/8/9 (Homo sapiens); assay: Agonist activity at TLR3/TLR8/TLR9 in human THP1 cells assessed as increase in TNFalpha mRNA level after 12 hrs by qRT-PCR method; format: cell-based; in short: as §3

T2 sequence (O15455 whole entry, looked up, one chain of several): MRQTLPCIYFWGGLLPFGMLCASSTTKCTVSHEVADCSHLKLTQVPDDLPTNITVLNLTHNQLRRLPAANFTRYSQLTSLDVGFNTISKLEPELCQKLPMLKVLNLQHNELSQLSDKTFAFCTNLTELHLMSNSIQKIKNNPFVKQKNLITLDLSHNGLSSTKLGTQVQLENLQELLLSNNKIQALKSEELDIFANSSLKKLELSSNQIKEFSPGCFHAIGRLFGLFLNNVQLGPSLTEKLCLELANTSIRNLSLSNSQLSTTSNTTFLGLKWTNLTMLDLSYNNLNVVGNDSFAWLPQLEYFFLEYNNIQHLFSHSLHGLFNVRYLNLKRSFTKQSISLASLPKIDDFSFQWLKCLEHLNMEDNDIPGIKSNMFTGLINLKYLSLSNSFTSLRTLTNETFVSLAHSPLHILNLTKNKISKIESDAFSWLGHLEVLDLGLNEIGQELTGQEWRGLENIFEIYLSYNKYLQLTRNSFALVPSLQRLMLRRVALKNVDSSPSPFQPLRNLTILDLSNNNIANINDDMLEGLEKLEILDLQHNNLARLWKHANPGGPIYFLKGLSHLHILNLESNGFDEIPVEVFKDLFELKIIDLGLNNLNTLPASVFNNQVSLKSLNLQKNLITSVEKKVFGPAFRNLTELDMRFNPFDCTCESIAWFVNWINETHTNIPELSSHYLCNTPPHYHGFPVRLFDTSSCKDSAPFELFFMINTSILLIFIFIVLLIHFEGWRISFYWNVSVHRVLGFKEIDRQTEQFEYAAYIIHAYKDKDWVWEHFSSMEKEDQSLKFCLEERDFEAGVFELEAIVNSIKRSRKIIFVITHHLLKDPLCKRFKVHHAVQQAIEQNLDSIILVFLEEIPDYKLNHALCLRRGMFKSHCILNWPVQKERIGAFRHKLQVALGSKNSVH
T2 sequence (Q9NR97 whole entry, looked up, one chain of several): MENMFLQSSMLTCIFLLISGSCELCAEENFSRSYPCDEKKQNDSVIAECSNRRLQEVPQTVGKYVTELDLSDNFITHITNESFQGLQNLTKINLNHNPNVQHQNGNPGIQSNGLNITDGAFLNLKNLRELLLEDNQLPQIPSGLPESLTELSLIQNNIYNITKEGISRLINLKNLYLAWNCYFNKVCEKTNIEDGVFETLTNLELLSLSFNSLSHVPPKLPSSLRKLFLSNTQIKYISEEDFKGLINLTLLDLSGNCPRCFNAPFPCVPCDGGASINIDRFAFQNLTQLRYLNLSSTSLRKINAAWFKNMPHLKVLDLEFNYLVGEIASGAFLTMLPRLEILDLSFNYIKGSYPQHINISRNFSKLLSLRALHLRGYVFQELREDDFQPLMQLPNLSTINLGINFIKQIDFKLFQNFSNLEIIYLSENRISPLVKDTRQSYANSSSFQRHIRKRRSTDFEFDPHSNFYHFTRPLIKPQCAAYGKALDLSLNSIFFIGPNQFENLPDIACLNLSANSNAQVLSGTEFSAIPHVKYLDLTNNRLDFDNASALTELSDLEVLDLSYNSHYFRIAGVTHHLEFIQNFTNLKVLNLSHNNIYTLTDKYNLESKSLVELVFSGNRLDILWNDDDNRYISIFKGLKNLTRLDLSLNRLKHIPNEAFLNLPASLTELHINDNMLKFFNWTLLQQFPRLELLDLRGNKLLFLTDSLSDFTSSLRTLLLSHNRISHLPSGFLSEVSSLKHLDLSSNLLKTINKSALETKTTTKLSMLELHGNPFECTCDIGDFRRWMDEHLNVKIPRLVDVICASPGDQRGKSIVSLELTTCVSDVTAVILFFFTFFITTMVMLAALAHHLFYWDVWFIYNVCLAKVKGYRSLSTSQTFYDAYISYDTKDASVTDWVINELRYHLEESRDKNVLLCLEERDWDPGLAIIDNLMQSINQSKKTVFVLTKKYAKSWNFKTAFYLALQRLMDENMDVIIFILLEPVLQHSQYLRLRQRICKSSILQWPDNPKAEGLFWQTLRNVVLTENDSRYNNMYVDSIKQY
Chain of Toll-like receptor 4 (O00206 whole entry): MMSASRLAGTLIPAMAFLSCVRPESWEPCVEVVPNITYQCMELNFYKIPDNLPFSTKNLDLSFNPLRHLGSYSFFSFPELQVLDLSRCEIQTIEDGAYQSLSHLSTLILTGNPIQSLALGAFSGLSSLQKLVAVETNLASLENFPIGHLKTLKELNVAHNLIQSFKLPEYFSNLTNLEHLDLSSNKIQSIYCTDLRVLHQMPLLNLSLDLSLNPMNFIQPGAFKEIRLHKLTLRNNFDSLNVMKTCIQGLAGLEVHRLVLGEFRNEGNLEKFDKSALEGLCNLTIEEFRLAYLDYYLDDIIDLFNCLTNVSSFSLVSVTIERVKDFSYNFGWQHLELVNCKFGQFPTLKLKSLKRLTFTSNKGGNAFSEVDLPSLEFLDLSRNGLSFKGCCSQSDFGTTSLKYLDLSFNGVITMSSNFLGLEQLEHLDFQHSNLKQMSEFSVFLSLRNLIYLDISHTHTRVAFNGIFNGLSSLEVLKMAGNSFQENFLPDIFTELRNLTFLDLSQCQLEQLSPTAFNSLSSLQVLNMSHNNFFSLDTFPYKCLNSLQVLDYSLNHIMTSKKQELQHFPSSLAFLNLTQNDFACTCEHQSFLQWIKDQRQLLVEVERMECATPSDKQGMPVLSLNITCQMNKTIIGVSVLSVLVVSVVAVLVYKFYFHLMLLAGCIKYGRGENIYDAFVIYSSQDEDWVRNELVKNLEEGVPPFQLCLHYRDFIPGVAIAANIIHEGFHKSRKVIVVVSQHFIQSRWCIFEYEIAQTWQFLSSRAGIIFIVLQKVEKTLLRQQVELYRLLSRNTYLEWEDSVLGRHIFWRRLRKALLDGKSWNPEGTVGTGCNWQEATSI
Chain of Toll-like receptor 3 (Homo sapiens) (O15455 whole entry): as the sequence (O15455 whole entry, looked up, one chain of several) above
Chain of Toll-like receptor 2 (O60603 whole entry): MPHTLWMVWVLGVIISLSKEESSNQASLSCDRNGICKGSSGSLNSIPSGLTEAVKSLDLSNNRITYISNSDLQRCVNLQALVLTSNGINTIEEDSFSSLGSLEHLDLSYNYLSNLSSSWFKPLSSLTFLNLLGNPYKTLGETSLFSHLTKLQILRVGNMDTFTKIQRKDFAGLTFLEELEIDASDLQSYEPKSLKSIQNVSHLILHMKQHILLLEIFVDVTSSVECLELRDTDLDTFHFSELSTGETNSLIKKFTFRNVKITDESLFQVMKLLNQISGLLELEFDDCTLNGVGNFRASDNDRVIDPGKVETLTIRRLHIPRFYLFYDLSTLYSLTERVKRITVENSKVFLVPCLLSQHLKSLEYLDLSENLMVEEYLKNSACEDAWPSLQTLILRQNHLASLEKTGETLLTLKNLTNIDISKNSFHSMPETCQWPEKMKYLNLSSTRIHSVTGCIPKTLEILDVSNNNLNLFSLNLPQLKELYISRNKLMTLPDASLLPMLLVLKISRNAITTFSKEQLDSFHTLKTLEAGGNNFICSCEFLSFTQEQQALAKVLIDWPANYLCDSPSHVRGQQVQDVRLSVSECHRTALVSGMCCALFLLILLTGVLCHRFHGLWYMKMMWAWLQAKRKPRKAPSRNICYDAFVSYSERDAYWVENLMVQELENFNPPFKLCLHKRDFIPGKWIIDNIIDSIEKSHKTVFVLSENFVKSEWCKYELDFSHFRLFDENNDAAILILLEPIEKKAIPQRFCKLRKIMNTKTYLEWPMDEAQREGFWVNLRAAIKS

**Q.** With O=[N+]([O-])c1ccc(COc2cc3c(cc2OCc2ccc([N+](=O)[O-])cc2)OC2(C=C3)CCOCC2)cc1 as the molecule, how does the Activity (HeLa [1]) read?
**A.** The Activity was “Dose-dependent effect”.

**Q.** And the IC50 (HeLa [1])?
**A.** The IC50 was 15.8 µM.

**Q.** And the Activity (HeLa [2])?
**A.** The Activity was 41%.

**Q.** What about the EC50 (Toll-like receptor 9) of the same molecule?
**A.** Its EC50 is 5.66 µM.

**Q.** What about the EC50 (Toll-like receptor 2) of the same molecule?
**A.** Its EC50 is > 100 µM.

**Q.** And the Activity (HeLa [3])?
**A.** Its Activity is 19%.

**Q.** And the Activity (HeLa [4])?
**A.** The Activity was 46%.

**Q.** And the IC50 (HMEC [5])?
**A.** The IC50 was > 100 µM.

**Q.** What about the Activity (HeLa [6]) of the same molecule?
**A.** The Activity was 40%.

**Q.** And the fold change (FC) [7]?
**A.** Its fold change (FC) is 13.9.

**Q.** What about the IC50 (HMEC [8]) of the same molecule?
**A.** Its IC50 is 79.5 µM.

**Q.** And the EC50 (Toll-like receptor 4)?
**A.** The EC50 was > 100 µM.

**Q.** And the Activity [9]?
**A.** Its Activity is “Dose-dependent effect”.

**Q.** And the Activity [10]?
**A.** Its Activity is “Dose-dependent effect”.
